Measured values: ChEMBL document CHEMBL4118036, “α-Glucosidase Inhibitors from Salvia circinata” (J Nat Prod, 2017)
The source made the active and inactive calls. No cut-off for these calls is given here.

Tests used:
[1] = Inhibition of rat intestinal alpha-glucosidase using p-nitrophenyl-alpha-D-glucopyranoside as substrate pretreated for 10 mins followed by substrate addition measured after 30 mins
In short: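 Rat intestinal acetone powder (40 mg/mL in 100 mM PBS, pH 7) as enzyme source. Test agents were dissolved in PBS or MeOH–PBS (1:1), then preincubated with the enzyme for 10 min at 37 °C. p-Nitrophenyl-α-D-glucopyranoside was added (20 mM stock in PBS) and incubated for 30 min at 37 °C. Absorbance read at 405 nm; IC50 derived per earlier reports.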

Alpha-glucosidase = target: T1, Alpha-glucosidase (Blautia obeum, UniProt A0A173Z7B1); test: Inhibition of recombinant Ruminococcus obeum ATCC 29174 alpha-glucosidase expressed in Escherichia coli BL21(DE3) using p-nitrophenyl-alpha-D-glucopyranoside as substrate pretreated for 10 mins followed by substrate addition measured after 3 hrs; design: species or system Blautia obeum ATCC 29174
T1 sequence (A0A173Z7B1 whole entry): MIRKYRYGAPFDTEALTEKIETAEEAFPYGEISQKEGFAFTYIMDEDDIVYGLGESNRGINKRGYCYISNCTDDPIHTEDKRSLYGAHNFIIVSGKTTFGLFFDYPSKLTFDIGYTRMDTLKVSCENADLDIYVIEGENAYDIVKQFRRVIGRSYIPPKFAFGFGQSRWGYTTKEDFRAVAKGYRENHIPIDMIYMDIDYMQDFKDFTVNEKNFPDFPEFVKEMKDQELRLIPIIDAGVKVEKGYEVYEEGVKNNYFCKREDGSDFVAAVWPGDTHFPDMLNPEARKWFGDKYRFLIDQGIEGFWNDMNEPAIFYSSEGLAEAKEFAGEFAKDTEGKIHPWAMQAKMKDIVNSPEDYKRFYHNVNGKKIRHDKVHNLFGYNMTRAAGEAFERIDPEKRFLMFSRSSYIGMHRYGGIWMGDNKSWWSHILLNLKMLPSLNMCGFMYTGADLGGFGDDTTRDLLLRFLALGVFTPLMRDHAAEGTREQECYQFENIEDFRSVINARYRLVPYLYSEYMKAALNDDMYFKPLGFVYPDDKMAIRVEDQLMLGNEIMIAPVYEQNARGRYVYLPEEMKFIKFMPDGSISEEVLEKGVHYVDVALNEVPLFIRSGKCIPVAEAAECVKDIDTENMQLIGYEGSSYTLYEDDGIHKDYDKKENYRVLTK
In short: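 Enzyme from E. coli BL21-DE3/pET12b grown in LB at 37 °C and induced with 0.5 mM IPTG for 8 h. Cells were sonicated in 50 mM bis-TRIS propane pH 8.0 and the lysate clarified. Enzyme (5.2 mg/mL) was preincubated with test agents for 10 min at 37 °C. pNP-α-glucoside was added (20 mM stock) and incubated for 3 h at 37 °C.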

Mus musculus [2] = test: Antihyperglycemic activity in ig dosed ICR mouse assessed as reduction in postprandial blood glucose levels pretreated for 30 mins followed by oral sucrose challenge measured at 30 mins interval for 120 mins by OSTT; assay type: functional, organism-based
Rattus norvegicus = species: Rattus norvegicus; test: Potency index, ratio of acarbose IC50 to test compound IC50 for rat intestinal alpha-glucosidase
Mus musculus [3] = test: Antihyperglycemic activity in ICR mouse assessed as reduction in postprandial blood glucose levels at 5 mg/kg, ig pretreated for 30 mins followed by oral sucrose challenge measured at 30 mins interval for 120 mins by OSTT; assay type: functional, organism-based

Structure (SMILES)	IC50 [1] [µM]	further results
CO[C@@H]1C=C(CC[C@]2(C)[C@H](C)CC[C@@]34COC(=O)C3=C[C@@H](O[C@@H]3O[C@H](CO)[C@@H](O)[C@H](O)[C@H]3O)C[C@@H]42)C(=O)O1	> 10000	
COc1ccc(-c2cc(=O)c3c(O)c(O)c(OC)cc3o2)cc1OC	1800	
COc1cc2oc(-c3ccc(O)c(O)c3)cc(=O)c2c(O)c1O	810	IC50 (Alpha-glucosidase): 60 µM; Activity (Mus musculus [2]): Dose-dependent effect
COc1cc(-c2cc(=O)c3c(O)c(O)c(OC)cc3o2)ccc1Oc1ccc(-c2cc(=O)c3c(O)c(O)c(OC)cc3o2)cc1OC	39	Ratio IC50 (Rattus norvegicus): 2.5
C[C@@H]1CC[C@@]23COC(=O)C2=C[C@@H](O[C@@H]2O[C@H](CO)[C@@H](O)[C@H](O)[C@H]2O)C[C@@H]3[C@]1(C)CCC1=CCOC1=O	> 10000	
C[C@@H]1CC[C@@]23COC(=O)C2=C[C@@H](O[C@@H]2O[C@H](CO)[C@@H](O)[C@H](O)[C@H]2O)C[C@@H]3[C@]1(C)CCc1ccoc1	500	IC50 (Alpha-glucosidase): 400 µM; Activity (Mus musculus [2]): Dose-dependent effect
CC(=O)CC[C@]1(C)[C@H](C)CC[C@@]23COC(=O)C2=C[C@@H](O[C@@H]2O[C@H](CO)[C@@H](O)[C@H](O)[C@H]2O)C[C@@H]31	> 10000	
C[C@H]1O[C@H](O[C@H]2[C@H](O)[C@@H](O)[C@@H](O[C@H]3[C@H](O)[C@@H](O)C(O)O[C@@H]3CO)O[C@@H]2CO)[C@H](O)[C@@H](O)[C@@H]1N[C@H]1C=C(CO)[C@@H](O)[C@H](O)[C@H]1O (stereo partly specified) [ACARBOSE]	100	Activity (Mus musculus [3]): Active
O=c1cc(-c2ccc(O)cc2)oc2cc(O[C@@H]3O[C@H](CO)[C@@H](O)[C@H](O)[C@H]3O)cc(O)c12 [APIGETRIN]	200	
COC1OC(=O)C=C1CC[C@]1(C)[C@H](C)CC[C@@]23COC(=O)C2=C[C@@H](O[C@@H]2O[C@H](CO)[C@@H](O)[C@H](O)[C@H]2O)C[C@@H]31 (stereo partly specified)	> 10000	
